Test [1] deals with Rattus norvegicus. Description: The heart rate was measured in spontaneous hypertensive rat after po administration at 4 hr. The format is functional. In short, it runs like this: (§1)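 Male-unspecified SHR (250-350 g; baseline BP at least 170 mmHg by indirect tail-cuff plethysmography), nonanesthetized, five per group. Single oral dose of 75 mg/kg. Indirect BP and heart rate recorded before dosing and 4, 8 and 24 h after. Group means reported, BP ± SEM.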

Test [2] is filed under the species Rattus norvegicus. The test is described as follows: Saluretic activity in rats after 0-24 hours, as sodium ion concentration in urine. The test is classed as functional. The method, boiled down: (§2)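 Male Sabra rats (170-200 g), fasted 18 h, dosed orally 50 mg/kg in saline at 25 mL/kg, eight per compound, two per metabolic cage, no food or water. Urine collected 5 and 24 h after dosing and centrifuged. Chloride titrated with Hg(NO3)2/diphenylcarbazone after HNO3 acidification; Na+ and K+ by atomic absorption.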

For test [3], the species on record is Rattus norvegicus. The test is described as follows: Saluretic activity in rats after 0-5 hours, as sodium ion concentration in urine. The format is functional. In short, it runs like this: as §2
Test [4] is filed under the species Rattus norvegicus. The test is described as follows: Diuretic activity in rats at time intervals of 0-5 hours. The test is classed as functional, Urine. The method, boiled down:
(§3)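 Male Sabra rats (170-200 g), starved 18 h, given 50 mg/kg by stomach tube in saline (25 mL/kg load), eight per compound, saline and furosemide controls run alongside. Held two per metabolic cage at 22 °C without food or water. Urine volume measured at 5 and 24 h collections.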

The species entered for test [5] is Rattus norvegicus. The test is described as follows: Compound was tested for antihypertensive activity in rat after 1 hr postdose. The format is functional. The method, boiled down:
(§4)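 DOCA/saline hypertensive Sprague-Dawley rats (250-350 g), six per group, given 10 mg/kg doca s.c. daily with saline until systolic BP reached 170 mmHg (usually 3-4 weeks). Oral 25 mg/kg in 5 mL/kg 1% methylcellulose. Systolic BP by tail-cuff before and 1, 4, 24 h after; drop reported as mean ± SD.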

For test [6], the species on record is Rattus norvegicus. Description: Saluretic activity in rats after 5-24 hours, as ratio of Na+/K+ ion concentration in urine. The format is functional. In short, it runs like this:
as §2

For test [7], the species on record is Rattus norvegicus. Description: Compound was tested for antihypertensive activity in rat after 4 hr postdose. The test is classed as functional. The method, boiled down:
as §4

For test [8], the species on record is Rattus norvegicus. Description: Saluretic activity in rats after 0-24 hours, as ratio of Na+/K+ ion concentration in urine. The format is functional. In short, it runs like this: as §2
In test [9] the test system is Rattus norvegicus. Description: Blood pressure was measured in spontaneously hypertensive rat after po administration at 8 hr. The format is functional. The method, boiled down:
as §1

Test [10] is filed under the species Rattus norvegicus. Description: Diuretic activity in rats at time intervals of 0-24 hours. The test is classed as functional, Urine. In short, it runs like this: as §3
The species entered for test [11] is Rattus norvegicus. Description: Compound was tested for antihypertensive activity in rat after 24 hr postdose. The format is functional. The method, boiled down:
as §4

The test system of test [12] is Rattus norvegicus. The test is described as follows: The heart rate was measured in spontaneously hypertensive rat after po administration at 24 hr. The format is functional. The method, boiled down:
as §1

The subject of test [13] is Rattus norvegicus. The test is described as follows: Blood pressure was measured in spontaneously hypertensive rat after po administration at 24 hr. The test is classed as functional. In short, it runs like this:
as §1

Test [14] is filed under the species Rattus norvegicus. Description: Saluretic activity in rats after 5-24 hours, as chloride ion concentration in urine. The test is classed as functional. The method, boiled down: as §2
Test [15] deals with Rattus norvegicus. The test is described as follows: Blood pressure was measured in spontaneously hypertensive rat after po administration at 4 hr. The format is functional. The method, boiled down: as §1
Test [16] is filed under the species Rattus norvegicus. Description: Saluretic activity in rats after 0-5 hours, as chloride ion concentration in urine. The format is functional. The method, boiled down:
as §2

Test [17] is filed under the species Rattus norvegicus. Description: Saluretic activity in rats after 0-5 hours, as ratio of Na+/K+ ion concentration in urine. The test is classed as functional. The method, boiled down:
as §2

Test [18] is filed under the species Rattus norvegicus. Description: Saluretic activity in rats after 5-24 hours, as sodium ion concentration in urine. The test is classed as functional. In short, it runs like this:
as §2

The species named for test [19] is Rattus norvegicus. The test is described as follows: Diuretic activity in rats at time intervals of 5-24 hours. The format is functional, Urine. The method, boiled down: as §3
Test [20] is filed under the species Rattus norvegicus. The test is described as follows: Saluretic activity in rats after 0-24 hours, as chloride ion concentration in urine. The test is classed as functional. In short, it runs like this: as §2
Test [21] is filed under the species Rattus norvegicus. Description: Saluretic activity in rats after 0-5 hours, as potassium ion concentration in urine. The format is functional. In short, it runs like this:
as §2

In test [22] the test system is Rattus norvegicus. Description: The heart rate was measured in spontaneously hypertensive rat after po administration at 8 hr. The test is classed as functional. The method, boiled down: as §1
The species named for test [23] is Rattus norvegicus. The test is described as follows: Saluretic activity in rats after 5-24 hours, as potassium ion concentration in urine. The format is functional. The method, boiled down: as §2
The species named for test [24] is Rattus norvegicus. The test is described as follows: Saluretic activity in rats after 0-24 hours, as potassium ion concentration in urine. The test is classed as functional. The method, boiled down:
as §2

As for `NS(=O)(=O)c1cc2c(=O)n(Cc3ccccc3)ncc2cc1Cl`, the figures for the Heart rate in the test on Rattus norvegicus [1], with Rattus norvegicus [12] and with Rattus norvegicus [22] were 399.6 beats min-1, 402 beats min-1 and 411.6 beats min-1, respectively. Further, the Saluretic activity was found to be 12.32 m equiv kg-1 in the test listed under Rattus norvegicus [2]; 6.4 m equiv kg-1 in the test filed under Rattus norvegicus [3]; 5.72 m equiv kg-1 in the test listed under Rattus norvegicus [14]; 7.97 m equiv kg-1 in the test listed under Rattus norvegicus [16]; 5.92 m equiv kg-1 in the test filed under Rattus norvegicus [18]; 13.69 m equiv kg-1 in the test listed under Rattus norvegicus [20]. Further, the figures for the Saluretic activity in the test filed under Rattus norvegicus [21], in the test listed under Rattus norvegicus [23] and in the test filed under Rattus norvegicus [24] were 1.94 m equiv kg-1, 3.36 m equiv kg-1 and 5.3 m equiv kg-1, respectively. For the same compound, the results for the Diuretic activity in the test filed under Rattus norvegicus [4], in the test listed under Rattus norvegicus [10] and in the test listed under Rattus norvegicus [19] were 5.9 mL, 10.8 mL and 4.9 mL, respectively. In addition, the “Decrease in blood pressure” value in the test listed under Rattus norvegicus [5] stood at 23 mmHg; in the test filed under Rattus norvegicus [7], 36 mmHg; in the test filed under Rattus norvegicus [11], 47 mmHg. Moreover, the Ratio turned out to be 1.78 in the test listed under Rattus norvegicus [6], 2.32 in the test filed under Rattus norvegicus [8] and 3.29 in the test filed under Rattus norvegicus [17]. Also, the BP in the test on Rattus norvegicus [9] stood at 149 mmHg; in the test with Rattus norvegicus [13], 170.2 mmHg; in the test with Rattus norvegicus [15], 163.2 mmHg. The Delta blood pressure in the test with Rattus norvegicus [9] came to 40.2 mmHg; in the test on Rattus norvegicus [13] it was 14.6 mmHg; in the test on Rattus norvegicus [15] it was 23.4 mmHg.
As for `NS(=O)(=O)c1cc2c(cc1Cl)CNN(Cc1ccco1)C2=O`, the Saluretic activity in the test filed under Rattus norvegicus [2] turned out to be 9.83 m equiv kg-1; in the test filed under Rattus norvegicus [3] it was 6.74 m equiv kg-1; in the test listed under Rattus norvegicus [14], 2.98 m equiv kg-1; in the test filed under Rattus norvegicus [16], 8.45 m equiv kg-1; in the test listed under Rattus norvegicus [18] it was 3.09 m equiv kg-1; in the test filed under Rattus norvegicus [20] it was 11.43 m equiv kg-1. Moreover, the results for the Saluretic activity in the test listed under Rattus norvegicus [21], in the test listed under Rattus norvegicus [23] and in the test listed under Rattus norvegicus [24] were 2.38 m equiv kg-1, 3.37 m equiv kg-1 and 5.75 m equiv kg-1, respectively. Besides, the figures for the Diuretic activity in the test filed under Rattus norvegicus [4], in the test filed under Rattus norvegicus [10] and in the test listed under Rattus norvegicus [19] were 6.7 mL, 10.5 mL and 3.8 mL, respectively. In addition, the figures for the “Decrease in blood pressure” value in the test listed under Rattus norvegicus [5], in the test filed under Rattus norvegicus [7] and in the test filed under Rattus norvegicus [11] were 25.3 mmHg, 31.3 mmHg and 23 mmHg, respectively. In addition, the Ratio in the test listed under Rattus norvegicus [6] was 0.92; in the test filed under Rattus norvegicus [8] it was 1.71; in the test filed under Rattus norvegicus [17] it was 2.83.
Consider `NS(=O)(=O)c1cc2cnn(Cc3ccccc3)c(=O)c2cc1Cl`, for which the Saluretic activity in the test filed under Rattus norvegicus [2] was found to be 8.79 m equiv kg-1; in the test listed under Rattus norvegicus [3], 2.5 m equiv kg-1; in the test filed under Rattus norvegicus [14], 6 m equiv kg-1; in the test listed under Rattus norvegicus [16], 2.9 m equiv kg-1; in the test listed under Rattus norvegicus [18] it was 6.29 m equiv kg-1; in the test listed under Rattus norvegicus [20] it was 8.9 m equiv kg-1. For the same compound, the Saluretic activity in the test filed under Rattus norvegicus [21] is listed as 1.84 m equiv kg-1; in the test listed under Rattus norvegicus [23], 3.9 m equiv kg-1; in the test filed under Rattus norvegicus [24], 5.74 m equiv kg-1. Moreover, the Diuretic activity was 2.6 mL in the test filed under Rattus norvegicus [4], 6.2 mL in the test listed under Rattus norvegicus [10] and 3.6 mL in the test listed under Rattus norvegicus [19]. The “Decrease in blood pressure” value in the test filed under Rattus norvegicus [5] worked out at 35.3 mmHg; in the test filed under Rattus norvegicus [7], 54.3 mmHg; in the test listed under Rattus norvegicus [11], 4.7 mmHg. Besides, the Ratio was 1.62 in the test listed under Rattus norvegicus [6], 1.53 in the test filed under Rattus norvegicus [8] and 1.36 in the test listed under Rattus norvegicus [17].
In the case of `NS(=O)(=O)c1cc(C(=O)O)c(NCc2ccco2)cc1Cl` [FUROSEMIDE], the Saluretic activity in the test listed under Rattus norvegicus [2] turned out to be 16.22 m equiv kg-1; in the test filed under Rattus norvegicus [3] it was 13.2 m equiv kg-1; in the test filed under Rattus norvegicus [14], 1.65 m equiv kg-1; in the test filed under Rattus norvegicus [16] it was 16.2 m equiv kg-1; in the test listed under Rattus norvegicus [18], 3.02 m equiv kg-1; in the test filed under Rattus norvegicus [20] it was 17.85 m equiv kg-1. Besides, the results for the Saluretic activity in the test listed under Rattus norvegicus [21], in the test listed under Rattus norvegicus [23] and in the test filed under Rattus norvegicus [24] were 4.36 m equiv kg-1, 4.42 m equiv kg-1 and 8.78 m equiv kg-1, respectively. In addition, the Diuretic activity in the test filed under Rattus norvegicus [4] came to 19.2 mL; in the test listed under Rattus norvegicus [10], 22 mL; in the test listed under Rattus norvegicus [19], 3 mL. In addition, the “Decrease in blood pressure” value was 35.8 mmHg in the test filed under Rattus norvegicus [5], 59.2 mmHg in the test listed under Rattus norvegicus [7] and 5.3 mmHg in the test listed under Rattus norvegicus [11]. Moreover, the Ratio in the test listed under Rattus norvegicus [6] is 0.68; in the test filed under Rattus norvegicus [8] it was 1.85; in the test listed under Rattus norvegicus [17], 3.03.
For `CN1NCc2cc(Cl)c(S(N)(=O)=O)cc2C1=O`, the Saluretic activity in the test listed under Rattus norvegicus [2] was 10.43 m equiv kg-1; in the test listed under Rattus norvegicus [3], 4.45 m equiv kg-1; in the test filed under Rattus norvegicus [14] it was 3.15 m equiv kg-1; in the test listed under Rattus norvegicus [16], 6.2 m equiv kg-1; in the test listed under Rattus norvegicus [18], 5.98 m equiv kg-1; in the test listed under Rattus norvegicus [20] it was 9.35 m equiv kg-1. The Saluretic activity was 2.55 m equiv kg-1 in the test filed under Rattus norvegicus [21], 5.27 m equiv kg-1 in the test listed under Rattus norvegicus [23] and 7.82 m equiv kg-1 in the test listed under Rattus norvegicus [24]. Further, the Diuretic activity in the test listed under Rattus norvegicus [4] amounted to 5 mL; in the test listed under Rattus norvegicus [10] it was 11.8 mL; in the test listed under Rattus norvegicus [19], 6.8 mL. Besides, the “Decrease in blood pressure” value worked out at 31.3 mmHg in the test filed under Rattus norvegicus [5], 45 mmHg in the test listed under Rattus norvegicus [7] and 22.7 mmHg in the test filed under Rattus norvegicus [11]. Moreover, the Ratio in the test filed under Rattus norvegicus [6] was determined as 1.13; in the test filed under Rattus norvegicus [8], 1.33; in the test filed under Rattus norvegicus [17] it was 1.74.
